Experimental data pooled from the literature.
Compare with care: the assays were run in different laboratories.
Read-out: cell growth or viability

The CC50 of `O=[N+]([O-])c1ccc(-c2nc3cccc(O)c3[nH]2)o1` is reported as 97 µM (CHO; resazurin; 72 h).
`CC(Oc1ccc(Cl)cc1Cl)C(=O)NC(c1ccc(F)cc1)C1CCC1` (centres unmarked) has a CC50 of over 100 µM (CHO; LDH).
`C#CCN[C@@H]1CCc2ccccc21` has an IC50 of over 500 µM (SH-SY5Y; MTT; 24 h).
The CC50 of `CC(Oc1ccc(F)cc1Cl)C(=O)NCc1ccc2c(c1)OCO2` (centres unmarked) is reported as over 100 µM (CHO; LDH).
With `CN1CCN(CC2CCN(c3nccc4[nH]c(-c5cc(F)cc(F)c5)nc34)CC2)CC1` the CC50 was 24 µM (CHO).
For `O=C(Cn1cnc2ccccc21)NN=Cc1ccc(O)cc1O`, the IC50 was 89.2 µM (SH-SY5Y; MTT; 24 h).
The CC50 of `CN1CCN(c2nccc3nc(-c4ccc(F)c(F)c4)[nH]c23)CC1` is reported as over 50 µM (CHO).
For `COc1ccc(S(=O)(=O)ON=C2C=C(C)C(=O)C(C)=C2)cc1`, the CC50 was 0.19 µM (SH-SY5Y).
